Measured values from PMC4792293 (RSC advances, 2015).
Where two headings read alike, the source gives them in different places.

How the values were obtained:
[1] = target: T1, α-Glucosidase (EC 3.2.1.20) from Saccharomyces cerevisiae (Saccharomyces cerevisiae, UniProt P53341); test: α-glucosidase inhibitory assay; type: biochemical
[2] = target: T1, α-Glucosidase (EC 3.2.1.20) from Saccharomyces cerevisiae; test: Kinetics of α-glucosidase inhibition; type: biochemical; conditions: Lineweaver-Burk plots, ligand 2 – 250 μM
In short: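 Two inhibitor concentrations within 2–250 μM were tested against p-nitrophenyl-α-D-glucopyranoside at 1–1000 μM in 50 mM phosphate, pH 6.8. Enzyme and inhibitor were pre-incubated for 30 min, at room temperature per the methods but at 37 °C per the figure legend. Substrate was then added, reacted 60 s at room temperature and read at 405 nm. Inhibition type was assigned from double-reciprocal plots.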

α-glucosidase [3] = target: T2, α-glucosidase (Saccharomyces cerevisiae, UniProt P53341); test: Isothermal titration calorimetry; type: binding; conditions: for ITC titration peaks: ligand concentrations 1 – 4 mM; for binding constants (Ka) / ΔG / Ka / ΔH / ΔS / N [GCGs/α-glucosidase] (ligand:enzyme ratio): ITC
In short: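 Test compound (1–4 mM) was titrated into α-glucosidase (0.026–0.031 mM) in the cell, both in 100 mM phosphate, pH 7.0, and degassed 20 min under vacuum. Titration used 17 injections at 240 s intervals, 25 °C, with stirring at 310 rpm. Blanks were buffer into buffer and compound into buffer. Data were fit by nonlinear regression to a single-site binding model.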

α-glucosidase [4] = target: T2, α-glucosidase; test: Circular dichroism; type: binding; conditions: α-glucosidase 2 μM; for β-Turns %: control 14.3; for β-Fold %: control 21.9; for Unordered %: control 26.9; for α-Helix %: control 36.3
In short: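 Far-UV CD spectra (190–240 nm) at 25 °C. Yeast α-glucosidase at 2 μM was co-incubated with test compound at 0–80 μM for 20 min at 37 °C in 0.1 M sodium phosphate, pH 6.8, in a 1.0 mm path-length cell. Spectra were blank-subtracted against buffer, noise-reduced and smoothed. Secondary-structure fractions were estimated with the DichroWeb server.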

α-glucosidase [5] = conditions: cited from earlier work
[6] = yeast α-glucosidase, pNPG, pH 6.9, 25 °C, mean ± S.D. from three independent experiments

T2 sequence (P53341 whole entry): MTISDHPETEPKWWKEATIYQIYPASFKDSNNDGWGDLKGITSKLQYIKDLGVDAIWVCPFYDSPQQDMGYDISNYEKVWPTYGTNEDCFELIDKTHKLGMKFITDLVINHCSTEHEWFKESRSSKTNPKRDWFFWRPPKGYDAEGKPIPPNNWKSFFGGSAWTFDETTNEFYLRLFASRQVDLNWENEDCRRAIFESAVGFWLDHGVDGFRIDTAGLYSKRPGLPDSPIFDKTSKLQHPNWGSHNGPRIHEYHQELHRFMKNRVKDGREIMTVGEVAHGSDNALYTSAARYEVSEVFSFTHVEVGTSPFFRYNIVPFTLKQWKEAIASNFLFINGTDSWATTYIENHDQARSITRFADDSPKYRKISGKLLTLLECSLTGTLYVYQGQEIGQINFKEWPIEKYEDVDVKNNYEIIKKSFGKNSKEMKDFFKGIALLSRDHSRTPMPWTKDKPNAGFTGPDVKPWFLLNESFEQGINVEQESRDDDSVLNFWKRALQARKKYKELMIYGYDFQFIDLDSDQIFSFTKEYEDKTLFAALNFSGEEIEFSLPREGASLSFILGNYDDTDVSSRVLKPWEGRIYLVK
T1 sequence (P53341 whole entry): as above

O=C(OC[C@H]1OC[C@H](OC(=O)c2cc(O)c(O)c(O)c2)[C@@H](O)[C@@H]1O)c1cc(O)c(O)c(O)c1 [ginnalin A]
IC50 [1]: 216 ± 3.19 µM | Type of inhibition [2]: noncompetitive | ITC titration peaks (α-glucosidase [3]): too weak to yield thermodynamic parameters | β-Turns % (α-glucosidase [4]; ligand 40 μM): 11.5% | β-Fold % (α-glucosidase [4]; ligand 40 μM): 22.7% | Unordered % (α-glucosidase [4]; ligand 40 μM): 27.8% | α-Helix % (α-glucosidase [4]; ligand 40 μM): 37.8% | β-Turns % (α-glucosidase [4]; ligand 80 μM): 15.8% | β-Fold % (α-glucosidase [4]; ligand 80 μM): 22.5% | Unordered % (α-glucosidase [4]; ligand 80 μM): 27.7% | α-Helix % (α-glucosidase [4]; ligand 80 μM): 33.5%

O=C(OC[C@H]1OC[C@H](OC(=O)c2cc(O)c(O)c(O)c2)[C@@H](OC(=O)c2cc(O)c(O)c(O)c2)[C@@H]1OC(=O)c1cc(O)c(O)c(O)c1)c1cc(O)c(O)c(O)c1 [maplexin J]
IC50 [1, 6]: 4.27 ± 0.13 µM | potency relative to maplexins E and F ([1]; α-glucosidase inhibition): three times more potent than maplexins E and F | Type of inhibition [2]: noncompetitive | binding constants (Ka) (α-glucosidase [3]): 42200 mol⁻¹ | ΔG (α-glucosidase [3]): -6.31 kcal/mol | Ka (α-glucosidase [3]; 25 °C, phosphate buffer pH 7.0): 4.22 10^4 mol^−1 | ΔG (α-glucosidase [3]; 25 °C, phosphate buffer pH 7.0): -1.51 kcal/mol | ΔH (α-glucosidase [3]; 25 °C, phosphate buffer pH 7.0): -6.016 kcal/mol | ΔS (α-glucosidase [3]; 25 °C, phosphate buffer pH 7.0): 63.31 J mol^−1 K^−1 | N [GCGs/α-glucosidase] (ligand:enzyme ratio) (α-glucosidase [3]; 25 °C, phosphate buffer pH 7.0, listed as MJ): 1.01 | β-Turns % (α-glucosidase [4]; ligand 20 μM): 20.4% | β-Fold % (α-glucosidase [4]; ligand 20 μM): 21.1% | Unordered % (α-glucosidase [4]; ligand 20 μM): 26.4% | α-Helix % (α-glucosidase [4]; ligand 20 μM): 31.8% | β-Turns % (α-glucosidase [4]; ligand 40 μM): 19.1% | β-Fold % (α-glucosidase [4]; ligand 40 μM): 24.4% | Unordered % (α-glucosidase [4]; ligand 40 μM): 25.3% | α-Helix % (α-glucosidase [4]; ligand 40 μM): 30.7%

O=C(OC[C@H]1O[C@@H](OC(=O)c2cc(O)c(O)c(O)c2)[C@H](OC(=O)c2cc(O)c(O)c(O)c2)[C@@H](OC(=O)c2cc(O)c(O)c(O)c2)[C@@H]1OC(=O)c1cc(O)c(O)c(O)c1)c1cc(O)c(O)c(O)c1 [PGG, pentagalloyl glucose]
Type of inhibition (α-glucosidase [5]): noncompetitive α-glucosidase inhibitor

maplexin F
IC50 [1, 6]: 13.7 ± 0.87 µM | Type of inhibition [2]: noncompetitive | binding constants (Ka) (α-glucosidase [3]): 28500 mol⁻¹ | ΔG (α-glucosidase [3]): -6.09 kcal/mol | Ka (α-glucosidase [3]; 25 °C, phosphate buffer pH 7.0): 2.85 10^4 mol^−1 | ΔG (α-glucosidase [3]; 25 °C, phosphate buffer pH 7.0): -1.46 kcal/mol | ΔH (α-glucosidase [3]; 25 °C, phosphate buffer pH 7.0): -2.452 kcal/mol | ΔS (α-glucosidase [3]; 25 °C, phosphate buffer pH 7.0): 14.06 J mol^−1 K^−1 | N [GCGs/α-glucosidase] (ligand:enzyme ratio) (α-glucosidase [3]; 25 °C, phosphate buffer pH 7.0, listed as MF): 1.01 | β-Turns % (α-glucosidase [4]; ligand 20 μM): 15.6% | β-Fold % (α-glucosidase [4]; ligand 20 μM): 24.7% | Unordered % (α-glucosidase [4]; ligand 20 μM): 28.4% | α-Helix % (α-glucosidase [4]; ligand 20 μM): 30.7% | β-Turns % (α-glucosidase [4]; ligand 40 μM): 16.6% | β-Fold % (α-glucosidase [4]; ligand 40 μM): 22.7% | Unordered % (α-glucosidase [4]; ligand 40 μM): 28.9% | α-Helix % (α-glucosidase [4]; ligand 40 μM): 31.2%

O=C(O[C@H]1CO[C@H](CO)[C@@H](O)[C@@H]1O)c1cc(O)c(O)c(O)c1 [ginnalin C]
IC50 [1]: > 1000 µM | ITC titration peaks (α-glucosidase [3]): too weak to yield thermodynamic parameters

C[C@H]1O[C@H](O[C@H]2[C@H](O)[C@@H](O)[C@@H](O[C@H]3[C@H](O)[C@@H](O)C(O)O[C@@H]3CO)O[C@@H]2CO)[C@H](O)[C@@H](O)[C@@H]1N[C@H]1C=C(CO)[C@@H](O)[C@H](O)[C@H]1O (stereo partly shown) [acarbose]
Type of inhibition (α-glucosidase [5]; positive control): competitive inhibitor

O=C(OC[C@H]1OC[C@H](O)[C@@H](O)[C@@H]1O)c1cc(O)c(O)c(O)c1 [ginnalin B]
IC50 [1]: > 1000 µM | ITC titration peaks (α-glucosidase [3]): too weak to yield thermodynamic parameters
